Values after ≈ are worked out from the molar mass of the structure shown.
Columns and labels:
Type in all cases: functional
[1] = system: Providencia stuartii; assay: Antimicrobial activity against Proteus stuartii by broth microdilution method
Procedure, shortened: (§1)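 Clinical isolates were tested by CLSI broth microdilution in unsupplemented cation-adjusted Mueller-Hinton broth. The read-out was the MIC, reported as MIC90 (μg/ml) per species or phenotypic group. Ceftriaxone, levofloxacin and imipenem were run in parallel as comparators.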

[2] = system: Proteus vulgaris; assay: Antimicrobial activity against Proteus vulgaris by broth microdilution method; procedure, shortened: as §1
[3] = system: Serratia marcescens; assay: Antimicrobial activity against Serratia marcescens by broth microdilution method; procedure, shortened: as §1
[4] = system: Shigella sp.; assay: Antimicrobial activity against Shigella spp. by broth microdilution method; procedure, shortened: as §1
[5] = system: Salmonella sp.; assay: Antimicrobial activity against Salmonella spp. by broth microdilution method; procedure, shortened: as §1
[6] = system: Burkholderia cepacia; assay: Antimicrobial activity against Burkholderia cepacia by broth microdilution method; procedure, shortened: as §1
[7] = system: Pseudomonas aeruginosa; assay: Antimicrobial activity against Pseudomonas aeruginosa by broth microdilution method; procedure, shortened: as §1
[8] = system: Pseudomonas aeruginosa; assay: Antimicrobial activity against multidrug resistant Pseudomonas aeruginosa by broth microdilution method
Procedure, shortened: (§2)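 Isolates of the stated resistance phenotype were tested by CLSI broth microdilution in unsupplemented cation-adjusted Mueller-Hinton broth. Ceftaroline was compared with ceftriaxone, levofloxacin and imipenem. Activity was expressed as MICs (MIC90 in μg/ml).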

[9] = system: Stenotrophomonas maltophilia; assay: Antimicrobial activity against Stenotrophomonas maltophilia by broth microdilution method; procedure, shortened: as §1
[10] = system: Moraxella catarrhalis; assay: Antimicrobial activity against Moraxella catarrhalis by broth microdilution method; procedure, shortened: as §1
[11] = system: Haemophilus influenzae; assay: Antimicrobial activity against beta-lactamase-negative Haemophilus influenzae by broth microdilution method
Procedure, shortened: (§3)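 CLSI broth microdilution in Haemophilus test medium (cation-adjusted Mueller-Hinton base) against clinical H. influenzae isolates of the stated phenotype. Ceftaroline was compared with ceftriaxone, levofloxacin and imipenem. Activity was expressed as MICs (MIC90 in μg/ml).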

[12] = system: Haemophilus influenzae; assay: Antimicrobial activity against beta-lactamase-positive Haemophilus influenzae by broth microdilution method
Procedure, shortened: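 H. influenzae isolates were tested by CLSI broth microdilution using Haemophilus test medium. The MIC was read and MIC90 (μg/ml) reported for the group. Ceftriaxone, levofloxacin and imipenem served as comparators.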

[13] = system: Haemophilus influenzae; assay: Antimicrobial activity against beta-lactamase-negative ampicillin resistant Haemophilus influenzae by broth microdilution method; procedure, shortened: as §3
[14] = system: Staphylococcus aureus; assay: Antimicrobial activity against methicillin-resistant Staphylococcus aureus by broth microdilution method; procedure, shortened: as §2
[15] = system: Staphylococcus aureus; assay: Antimicrobial activity against methicillin-susceptible Staphylococcus aureus by broth microdilution method; procedure, shortened: as §1
[16] = system: Staphylococcus aureus; assay: Antimicrobial activity against vancomycin-intermediate Staphylococcus aureus by broth microdilution method; procedure, shortened: as §1
[17] = system: Staphylococcus aureus; assay: Antimicrobial activity against vancomycin-resistant Staphylococcus aureus by broth microdilution method; procedure, shortened: as §2
[18] = system: Staphylococcus; assay: Antimicrobial activity against methicillin-resistant coagulase-negative Staphylococcus by broth microdilution method; procedure, shortened: as §2
[19] = system: Staphylococcus; assay: Antimicrobial activity against methicillin-susceptible coagulase-negative Staphylococcus by broth microdilution method; procedure, shortened: as §1
[20] = system: Enterococcus faecalis; assay: Antimicrobial activity against Enterococcus faecalis by broth microdilution method; procedure, shortened: as §1
[21] = system: Enterococcus faecalis; assay: Antimicrobial activity against vancomycin-susceptible Enterococcus faecalis by broth microdilution method; procedure, shortened: as §1
[22] = system: Enterococcus faecium; assay: Antimicrobial activity against Enterococcus faecium by broth microdilution method; procedure, shortened: as §1
[23] = system: Enterococcus faecium; assay: Antimicrobial activity against vancomycin-susceptible Enterococcus faecium by broth microdilution method; procedure, shortened: as §1
[24] = system: Corynebacterium jeikeium; assay: Antimicrobial activity against Corynebacterium jeikeium by broth microdilution method; procedure, shortened: as §1
[25] = system: Listeria monocytogenes; assay: Antimicrobial activity against Listeria monocytogenes by broth microdilution method; procedure, shortened: as §1
[26] = system: Streptococcus agalactiae; assay: Antimicrobial activity against Streptococcus agalactiae by broth microdilution method
Procedure, shortened: (§4)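 Streptococcal isolates were tested by CLSI broth microdilution in cation-adjusted Mueller-Hinton broth supplemented with 3% lysed horse blood. The read-out was the MIC, with MIC90 (μg/ml) reported per group. Ceftriaxone, levofloxacin and imipenem served as comparators.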

[27] = system: Streptococcus pneumoniae; assay: Antimicrobial activity against levofloxacin-resistant Streptococcus pneumoniae by broth microdilution method
Procedure, shortened: (§5)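 CLSI broth microdilution in cation-adjusted Mueller-Hinton broth with 3% lysed horse blood, against streptococcal clinical isolates of the stated phenotype. Ceftaroline was compared with ceftriaxone, levofloxacin and imipenem. Activity was expressed as MICs (MIC90 in μg/ml).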

[28] = system: Streptococcus pneumoniae; assay: Antimicrobial activity against penicillin-resistant Streptococcus pneumoniae by broth microdilution method; procedure, shortened: as §5
[29] = system: Streptococcus pneumoniae; assay: Antimicrobial activity against penicillin-intermediate Streptococcus pneumoniae by broth microdilution method; procedure, shortened: as §5
[30] = system: Streptococcus pneumoniae; assay: Antimicrobial activity against penicillin-susceptible Streptococcus pneumoniae by broth microdilution method; procedure, shortened: as §4
[31] = system: Streptococcus pyogenes; assay: Antimicrobial activity against macrolide-resistant Streptococcus pyogenes by broth microdilution method; procedure, shortened: as §5
[32] = system: Streptococcus pyogenes; assay: Antimicrobial activity against macrolide-susceptible Streptococcus pyogenes by broth microdilution method; procedure, shortened: as §5
[33] = system: Streptococcus viridans; assay: Antimicrobial activity against Streptococcus viridans group clinical isolate by broth microdilution method; procedure, shortened: as §4
[34] = system: Klebsiella aerogenes; assay: Antimicrobial activity against ESBL-negative Enterobacter aerogenes by broth microdilution method; procedure, shortened: as §1
[35] = system: Enterobacter cloacae; assay: Antimicrobial activity against ESBL-negative Enterobacter cloacae by broth microdilution method; procedure, shortened: as §1
[36] = system: Escherichia coli; assay: Antimicrobial activity against ESBL-positive Escherichia coli by broth microdilution method; procedure, shortened: as §1
[37] = system: Klebsiella pneumoniae; assay: Antimicrobial activity against ESBL-negative Klebsiella pneumoniae by broth microdilution method; procedure, shortened: as §1
[38] = system: Klebsiella pneumoniae; assay: Antimicrobial activity against ESBL-positive Klebsiella pneumoniae by broth microdilution method; procedure, shortened: as §1
[39] = system: Morganella morganii; assay: Antimicrobial activity against Morganella morganii by broth microdilution method; procedure, shortened: as §1
[40] = system: Proteus mirabilis; assay: Antimicrobial activity against Proteus mirabilis by broth microdilution method; procedure, shortened: as §1
[41] = system: Providencia rettgeri; assay: Antimicrobial activity against Proteus rettgeri by broth microdilution method; procedure, shortened: as §1

C[C@@H](O)[C@H]1C(=O)N2C(C(=O)O)=C(SCCNC=N)C[C@H]12 [IMIPENEM ANHYDROUS]
MIC50 [1]: 2 µg/mL (≈ 6.68 µM)
MIC90 [1]: 4 µg/mL (≈ 13.4 µM)
MIC50 [2]: 2 µg/mL (≈ 6.68 µM)
MIC90 [2]: 4 µg/mL (≈ 13.4 µM)
MIC50 [3]: 0.5 µg/mL (≈ 1.67 µM)
MIC90 [3]: 1 µg/mL (≈ 3.34 µM)
MIC [4]: 0.12 µg/mL (≈ 0.401 µM)
MIC50 [4]: 0.12 µg/mL (≈ 0.401 µM)
MIC90 [4]: 0.25 µg/mL (≈ 0.835 µM)
MIC50 [5]: 0.25 µg/mL (≈ 0.835 µM)
MIC90 [5]: 0.25 µg/mL (≈ 0.835 µM)
MIC50 [6]: 8 µg/mL (≈ 26.7 µM)
MIC90 [6]: 32 µg/mL (≈ 107 µM)
MIC [7]: 1 µg/mL (≈ 3.34 µM)
MIC50 [7]: 1 µg/mL (≈ 3.34 µM)
MIC90 [7]: 16 µg/mL (≈ 53.4 µM)
MIC50 [8]: 8 µg/mL (≈ 26.7 µM)
MIC90 [8]: 16 µg/mL (≈ 53.4 µM)
MIC50 [9]: > 32 µg/mL
MIC90 [9]: > 32 µg/mL
MIC50 [10]: 0.06 µg/mL (≈ 0.2 µM)
MIC90 [10]: 0.06 µg/mL (≈ 0.2 µM)
MIC50 [11]: 0.5 µg/mL (≈ 1.67 µM)
MIC90 [11]: 0.5 µg/mL (≈ 1.67 µM)
MIC50 [12]: 0.25 µg/mL (≈ 0.835 µM)
MIC90 [12]: 0.5 µg/mL (≈ 1.67 µM)
MIC50 [13]: 0.5 µg/mL (≈ 1.67 µM)
MIC90 [13]: 1 µg/mL (≈ 3.34 µM)
MIC50 [14]: 0.25 µg/mL (≈ 0.835 µM)
MIC90 [14]: 32 µg/mL (≈ 107 µM)
MIC [15]: 0.015 µg/mL (≈ 0.0501 µM)
MIC50 [15]: 0.015 µg/mL (≈ 0.0501 µM)
MIC90 [15]: 0.03 µg/mL (≈ 0.1 µM)
MIC50 [16]: 0.25 µg/mL (≈ 0.835 µM)
MIC90 [16]: > 32 µg/mL
MIC [17]: 1 µg/mL (≈ 3.34 µM)
MIC50 [18]: 0.25 µg/mL (≈ 0.835 µM)
MIC90 [18]: 32 µg/mL (≈ 107 µM)
MIC [19]: 0.015 µg/mL (≈ 0.0501 µM)
MIC50 [19]: 0.015 µg/mL (≈ 0.0501 µM)
MIC90 [19]: 0.03 µg/mL (≈ 0.1 µM)
MIC50 [20]: 1 µg/mL (≈ 3.34 µM)
MIC90 [20]: 2 µg/mL (≈ 6.68 µM)
MIC50 [21]: 1 µg/mL (≈ 3.34 µM)
MIC90 [21]: 2 µg/mL (≈ 6.68 µM)
MIC50 [22]: > 32 µg/mL
MIC90 [22]: > 32 µg/mL
MIC50 [23]: 4 µg/mL (≈ 13.4 µM)
MIC90 [23]: > 32 µg/mL
MIC50 [24]: > 32 µg/mL
MIC90 [24]: > 32 µg/mL
MIC50 [25]: 0.06 µg/mL (≈ 0.2 µM)
MIC90 [25]: 0.06 µg/mL (≈ 0.2 µM)
MIC [26]: 0.015 µg/mL (≈ 0.0501 µM)
MIC50 [26]: 0.015 µg/mL (≈ 0.0501 µM)
MIC90 [26]: 0.015 µg/mL (≈ 0.0501 µM)
MIC50 [27]: 0.03 µg/mL (≈ 0.1 µM)
MIC90 [27]: 0.25 µg/mL (≈ 0.835 µM)
MIC50 [28]: 0.5 µg/mL (≈ 1.67 µM)
MIC90 [28]: 1 µg/mL (≈ 3.34 µM)
MIC50 [29]: 0.03 µg/mL (≈ 0.1 µM)
MIC90 [29]: 0.06 µg/mL (≈ 0.2 µM)
MIC [30]: 0.015 µg/mL (≈ 0.0501 µM)
MIC50 [30]: 0.015 µg/mL (≈ 0.0501 µM)
MIC90 [30]: 0.015 µg/mL (≈ 0.0501 µM)
MIC [31]: 0.015 µg/mL (≈ 0.0501 µM)
MIC50 [31]: 0.015 µg/mL (≈ 0.0501 µM)
MIC90 [31]: 0.015 µg/mL (≈ 0.0501 µM)
MIC [32]: 0.015 µg/mL (≈ 0.0501 µM)
MIC50 [32]: 0.015 µg/mL (≈ 0.0501 µM)
MIC90 [32]: 0.015 µg/mL (≈ 0.0501 µM)
MIC [33]: 0.015 µg/mL (≈ 0.0501 µM)
MIC50 [33]: 0.015 µg/mL (≈ 0.0501 µM)
MIC90 [33]: 0.12 µg/mL (≈ 0.401 µM)
MIC50 [34]: 1 µg/mL (≈ 3.34 µM)
MIC90 [34]: 1 µg/mL (≈ 3.34 µM)
MIC50 [35]: 0.25 µg/mL (≈ 0.835 µM)
MIC90 [35]: 0.5 µg/mL (≈ 1.67 µM)
MIC50 [36]: 0.12 µg/mL (≈ 0.401 µM)
MIC90 [36]: 0.25 µg/mL (≈ 0.835 µM)
MIC50 [37]: 0.25 µg/mL (≈ 0.835 µM)
MIC90 [37]: 0.5 µg/mL (≈ 1.67 µM)
MIC50 [38]: 0.12 µg/mL (≈ 0.401 µM)
MIC90 [38]: 0.25 µg/mL (≈ 0.835 µM)
MIC50 [39]: 4 µg/mL (≈ 13.4 µM)
MIC90 [39]: 4 µg/mL (≈ 13.4 µM)
MIC50 [40]: 2 µg/mL (≈ 6.68 µM)
MIC90 [40]: 4 µg/mL (≈ 13.4 µM)
MIC50 [41]: 2 µg/mL (≈ 6.68 µM)
MIC90 [41]: 4 µg/mL (≈ 13.4 µM)

— ChEMBL document CHEMBL1629657, “In vitro antimicrobial activity of a new cephalosporin, ceftaroline, and determination of quality control ranges for MIC testing” (2009)
